# Source: article PMC12219203 (Nature Communications, 2025)
# Legend:
# NOD2 = assay: HEK-Blue NOD2 SEAP reporter assay; assay type: cell-based, human; conditions: MDP, M-AE 200 nM; GM, M 20 μM; 18 h
# Summary of the method: (§1)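 HEK-Blue hNod1 or hNod2 cells were seeded at 50,000 cells/well in DMEM/10% FBS without selection antibiotics and stimulated at once for 18 h (n = 3). Supernatant was mixed 1:4 with Quanti-Blue and incubated 6 h at 37 °C, and absorbance was read at 620 nm. Values were blanked against water-treated wells, and the respective parental Null cell readouts were subtracted.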
# NOD1 = NOD1 (Homo sapiens, UniProt Q9Y239); assay: HEK-Blue NOD1 SEAP reporter assay; assay type: cell-based; conditions: GM, M 20 μM; 18 h
# Chain of NOD1 (Q9Y239 whole entry): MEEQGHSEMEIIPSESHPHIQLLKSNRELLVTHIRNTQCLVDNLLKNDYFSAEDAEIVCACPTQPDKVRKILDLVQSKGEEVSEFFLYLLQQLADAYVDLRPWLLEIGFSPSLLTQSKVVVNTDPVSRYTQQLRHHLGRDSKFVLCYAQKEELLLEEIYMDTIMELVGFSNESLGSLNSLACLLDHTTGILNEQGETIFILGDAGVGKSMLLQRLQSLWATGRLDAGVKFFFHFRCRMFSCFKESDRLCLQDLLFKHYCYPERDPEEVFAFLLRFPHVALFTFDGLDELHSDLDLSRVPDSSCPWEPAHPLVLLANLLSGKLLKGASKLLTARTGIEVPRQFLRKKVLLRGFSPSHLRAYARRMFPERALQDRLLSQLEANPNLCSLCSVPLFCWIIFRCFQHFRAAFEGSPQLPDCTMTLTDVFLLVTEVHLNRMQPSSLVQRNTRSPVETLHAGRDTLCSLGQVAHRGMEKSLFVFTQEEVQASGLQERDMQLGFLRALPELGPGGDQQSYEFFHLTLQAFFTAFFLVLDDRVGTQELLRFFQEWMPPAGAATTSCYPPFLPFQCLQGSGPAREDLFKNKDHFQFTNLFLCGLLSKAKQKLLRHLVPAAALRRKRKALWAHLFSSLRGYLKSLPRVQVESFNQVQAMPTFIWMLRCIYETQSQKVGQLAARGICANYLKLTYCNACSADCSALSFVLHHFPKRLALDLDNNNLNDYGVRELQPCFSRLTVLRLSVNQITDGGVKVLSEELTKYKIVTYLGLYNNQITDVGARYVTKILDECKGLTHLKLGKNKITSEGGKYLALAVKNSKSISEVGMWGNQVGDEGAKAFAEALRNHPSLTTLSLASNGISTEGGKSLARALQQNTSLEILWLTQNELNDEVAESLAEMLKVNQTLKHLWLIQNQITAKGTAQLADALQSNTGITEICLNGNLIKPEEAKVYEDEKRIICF
# Summary of the method: as §1
# [1] = system: WT bone-marrow-derived macrophages (BMDMs); assay: Cytokine gene expression in WT BMDMs; assay type: cell-based, mouse; conditions: GM 2-8 mM, M 8 mM
# Summary of the method: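 Marrow was flushed from the femur and tibia of female SPF C57BL/6J mice and red cells were lysed (NH4Cl/KHCO3). Cells at 200,000 cells/mL were differentiated for 6 days in IMDM with 20 ng/mL GM-CSF or 10% L929 supernatant, then switched to serum-free IMDM. Test compounds were added for 24 h (n = 3). Cytokine transcripts were measured by RT-qPCR (2-ΔΔCt, normalised to β-act).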
# RAW264.7 cells = assay: Cytokine expression in RAW264.7 macrophages; assay type: cell-based, mouse; conditions: GM 1-4 mM, M 4 mM, 24 h
# Summary of the method: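 RAW264.7 cells were kept in high-glucose IMDM with HEPES, 5% heat-inactivated FBS and penicillin/streptomycin at 37 °C, 5% CO2. They were exposed to test compounds for 24 h (n = 4). Total RNA was extracted with a column kit, and TNF-α and IL-6 transcripts were quantified by RT-qPCR using the 2-ΔΔCt method, normalised to β-act.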
# Tlr4-/- BMDMs = assay: Cytokine secretion by Tlr4-/- BMDMs; assay type: cell-based, mouse; conditions: ELISA, 24 h; GM 4 mM, MDP 0.4 mM, LPS 100 ng/mL, CpG 100 nM
# Summary of the method: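 Murine BMDMs were differentiated 6 days in complete medium with 20 ng/mL GM-CSF or 10% L929 supernatant, then switched to serum-free IMDM and stimulated 24 h. Mouse TNF-α and IL-6 in culture supernatants were quantified by sandwich ELISA. Samples were prediluted in 1% BSA in PBS, pH 7.4, where needed.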
# RAW-Dual cells = assay: TNF-α secretion by RAW-Dual WT cells, with or without TLR inhibitors; assay type: cell-based, mouse; conditions: inhibitor 10 μM, 1 h pre-incubation, then GM 2 mM, 24 h; ELISA
# Summary of the method: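 RAW-Dual cells were seeded at 100,000 cells/well and pre-incubated 1 h with 10 μM TLR2 (CU_CPT22), TLR4 (TAK-242) or TLR7/9 (AT791) inhibitor. They were then stimulated with 2 mM test compound for 24 h. Supernatants were cleared at 16,000 × g and TNF-α was measured by sandwich ELISA.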
# Incubation with 10% FBS = assay type: in vitro ADME, bovine; conditions: 37 C, 16 h, LC-MS
compound,measurement,setting,value
"CC(=O)N[C@H]1C(O)O[C@H](CO)[C@@H](O)[C@@H]1O[C@H](C)C(=O)O (some centres unmarked) [M, N-acetylmuramic acid, reference compound]",NOD2 activation in HEK-Blue reporter cells (in words),NOD2,unable to activate NOD1/2
same,NOD1 activation in HEK-Blue reporter cells (in words),NOD1,unable to activate NOD1/2
same,"Immuno-stimulatory activity (TNF-α, IL-6) in BMDMs (in words)",[1],less potent
same,"Immuno-stimulatory activity (TNF-α, IL-6) in RAW264.7 (in words)",RAW264.7 cells,less potent
CC(=O)N[C@H]1C(O)O[C@H](CO)[C@@H](O)[C@@H]1O[C@H](C)C(=O)N[C@@H](C)C(=O)N[C@H](CCC(=O)O)C(=O)O (some centres unmarked) [M-AE],NOD2 activation in HEK-Blue reporter cells (in words),NOD2,potent NOD2 activation similar to the model ligand MDP
"CC(=O)N[C@H]1C(O)O[C@H](CO)[C@@H](O)[C@@H]1O[C@H](C)C(=O)N[C@@H](C)C(=O)N[C@H](CCC(=O)O)C(N)=O (stereo partly drawn) [MDP, N-acetylmuramyl-L-Ala-D-isoGln, reference compound]",TNF-α and IL-6 production in Tlr4-/- BMDMs (in words),Tlr4-/- BMDMs,still trigger comparable proinflammatory cytokine production
CCOC(=O)C1=CCCC[C@H]1S(=O)(=O)Nc1ccc(F)cc1Cl [TAK-242],Effect of TLR inhibitor on GM-triggered TNF-α production,RAW-Dual cells,suppressed GM-triggered TNF-α production
M-AEKAA,Degradation on incubation with 10% FBS,Incubation with 10% FBS,reliably yields the expected degradation products: M and AEKAA
